In ChEMBL document CHEMBL3769370, “Synthesis and SAR of 4-methyl-5-pentylbenzene-1,3-diol (MPBD), produced by Dictyostelium discoideum” (2016):
Active and inactive are the calls of the source. No cut-off for these calls is given here.

Tests used:
Format in all cases: functional
Bacillus subtilis [1] = test: Antibacterial activity against Bacillus subtilis at 100 mM after 16 to 24 hrs by disk diffusion assay; conditions: for zone of inhibition at 100000 µM: read-out: DIZ
Method in brief: (§1)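 Bacteria grown in Lysogeny broth (LB), spread on LB or lactose peptone (LP) agar, and plates dried 10 min. 6 mm filter-paper disks placed, five per plate, at least 3 cm apart. Each disk loaded with a 100 mM solution of compound. Incubation 16–24 h at 37 °C. Zone of clearance around each disk inspected and photographed.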

Escherichia coli [2] = test: Antibacterial activity against Escherichia coli at 100 mM after 16 to 24 hrs by disk diffusion assay; conditions: for zone of inhibition at 100000 µM: read-out: DIZ; method in brief: as §1
Escherichia coli [3] = test: Antibacterial activity against Escherichia coli at 50 mM after 16 to 24 hrs by disk diffusion assay; conditions: read-out: DIZ
Method in brief: (§2)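 Positive-control disks loaded with 50 mM ampicillin solution. Bacteria grown in LB and spread on LB or LP agar, with plates dried 10 min before disks were placed. Disks were 6 mm filter paper, five per plate spaced at least 3 cm apart. Plates held at 37 °C for 16–24 h, then the clearance zone was checked and photographed.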

Bacillus subtilis [4] = test: Antibacterial activity against Bacillus subtilis at 50 mM after 16 to 24 hrs by disk diffusion assay; conditions: read-out: DIZ; method in brief: as §2

Compound | zone of inhibition at 100000 µM (Bacillus subtilis [1]) [mm] | zone of inhibition at 100000 µM (Escherichia coli [2]) [mm] | other results
CCCCCc1cc(O)cc(O)c1CC | 1 | 4 | 
CCCCCc1cc(OC)cc(OC)c1C |  |  | Activity (Bacillus subtilis [1]): inactive; Activity (Escherichia coli [2]): inactive
CCCCCc1cc(O)cc(O)c1C | 1 | 5 | 
CCCCCc1cc(O)cc(O)c1CCC | 4 | 4 | 
CCCCCc1cc(O)ccc1C | 1 | 1 | 
CC1(C)S[C@@H]2[C@H](NC(=O)[C@H](N)c3ccccc3)C(=O)N2[C@H]1C(=O)O [AMPICILLIN] |  |  | zone of inhibition at 50000 µM (Escherichia coli [3]): 7 mm; zone of inhibition at 50000 µM (Bacillus subtilis [4]): 7 mm
